Measured values pooled from the literature.
Each line is one published result; the experiments were not run side by side.
Target: Mitogen-activated protein kinase 7 (MAPK7, Homo sapiens, UniProt Q13164)

SMILES	observed	method	concentration	remaining binding
O=C(c1ccc(Nc2ncc(Cl)c(-c3ccc(Cl)s3)n2)cc1)N1CCC(N2CCCC2)CC1	binding	competition with immobilised ligand	1 µM	7.1%
COc1ccnn2ncc(-c3ccnc(N(C)C)n3)c12	binding	–	1 µM	100%
COc1cnc(Nc2cccc(S(N)(=O)=O)c2)nc1N1CCN(c2ccccc2)CC1	binding	competition with immobilised ligand	1 µM	100%
O=C(NCCCN1CCOCC1)c1ccc(Nc2ncc(Cl)c(-c3ccc(Cl)s3)n2)cc1	binding	competition with immobilised ligand	1 µM	28%
C[C@@]1(Cc2ccc(C#N)cc2)C(=O)N(c2cc(Cl)cc(Cl)c2)c2ncc(C(=O)NC3(c4nc(C5CCC5)no4)CC3)n21	cell-free assay	competition with immobilised ligand	1 µM	100%
N[C@@H]1CCN(c2nccc(-c3cnn4ncccc34)n2)C1	binding	–	1 µM	100%
O=C(NCC1CCOCC1)c1n[nH]cc1NC(=O)c1c(F)cccc1F	binding	competition with immobilised ligand	1 µM	90%
CN(CCCC(F)(F)F)c1nccc(-c2cnn3ncccc23)n1	binding	–	1 µM	100%
C[C@@H](c1ccc(-n2cnc3c(N)ncnc32)cc1)N1CCc2nn(C)c(Cc3ccccc3)c2C1=O	binding	competition with immobilised ligand	0.1 µM	89%
N#Cc1ccc(Nc2ccc3[nH]c(=O)[nH]c3c2)c(Cl)c1	cell-free assay	competition with immobilised ligand	1 µM	100%
Nc1ncc2c(n1)-c1c([nH]c3ccc(C#CC4CC4)cc13)CCCC2	binding	competition with immobilised ligand	1 µM	85%
COc1cc(C(=O)N2CCC(N3CCN(C)CC3)CC2)ccc1Nc1ncc2c(n1)N(C)c1ccccc1C(=O)N2C	binding	competition with immobilised ligand	10 µM	0.05%
CN(c1ccnc(CNc2nc(Nc3ccc4c(c3)CC(=O)N4)ncc2C(F)(F)F)n1)S(C)(=O)=O	cell-free assay	competition with immobilised ligand	1 µM	78%
Cc1cnn2ncc(-c3ccnc(N(C)C)n3)c2c1	binding	–	1 µM	96%
O=C(Nc1cnc(Oc2ccc(F)cc2)nc1)N1CCc2ncccc2[C@@H]1c1ccc(F)cc1	cell-free assay	competition with immobilised ligand	1 µM	96%
c1cnn2ncc(-c3ccnc(N4CCC45COC5)n3)c2c1	binding	–	1 µM	87%
CS(=O)(=O)N1CCCC(NC(=O)[C@H](CCC2CCCCC2)NC(=O)c2ccc(CNC(=O)c3cnc4ccccn34)cc2)C1 (stereo partly shown)	cell-free assay	competition with immobilised ligand	0.1 µM	94%
C[C@@H]1CCN(c2nccc(-c3cnn4ncccc34)n2)C1	binding	–	1 µM	100%
Cc1cnc(Nc2ccc(C(=O)N3CCC(N4CCCC4)CC3)cc2)nc1-c1cc2ccccc2s1	binding	competition with immobilised ligand	1 µM	21%
CN(C)c1ncc(F)c(-c2cnn3ncccc23)n1	binding	–	1 µM	99%
c1cncc(-c2cccc(Nc3nccc(NC4CCCCC4)n3)c2)c1	binding	competition with immobilised ligand	10 µM	92%
O=C(NS(=O)(=O)c1ccc(NCC2CCOCC2)c([N+](=O)[O-])c1)c1ccc(N2CCN(Cc3ccc(C(F)(F)F)cc3-c3ccc(Cl)cc3)CC2)cc1Oc1cnc2[nH]ccc2c1	cell-free assay	competition with immobilised ligand	1 µM	100%
